What was measured:
[1] = tested on: U2OS; experiment: Multiplex assay against U2OS; format: toxicity, cell-based; conditions: human
How it was run: (§1)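 Cells were classed with CellPathfinder machine-learning gating, first as Hoechst high-intensity objects or normal cells, then (normal cells) as healthy, pyknosed or fragmented nuclei, and finally (pyknosed cells) as mitotic or apoptotic. Staining of live cells at seeding used Hoechst33342, BioTracker Green Microtubule Cytoskeleton Dye, MitoTracker Red and Annexin V Alexa Fluor 680, with imaging on a CQ1 microscope at 37°C and 5% CO2 after compound addition. Tubulin, mitochondrial-mass and membrane-permeability phenotypes are per cents of healthy-nucleus cells.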

[2] = tested on: HEK-293T; experiment: Multiplex assay against HEK293T; format: toxicity, cell-based; conditions: human, 12 h; how it was run: as §1
[3] = 12 h, 1 µM, compound concentration 1 uM, replicate 1
[4] = 12 h, 1 µM, compound concentration 1 uM, replicate 2
[5] = 12 h, 10 µM, compound concentration 10 uM, replicate 1
[6] = 12 h, 10 µM, compound concentration 10 uM, replicate 2
[7] = 24 h, 1 µM, compound concentration 1 uM, replicate 1
[8] = 24 h, 1 µM, compound concentration 1 uM, replicate 2
[9] = 24 h, 10 µM, compound concentration 10 uM, replicate 1
[10] = 24 h, 10 µM, compound concentration 10 uM, replicate 2
[11] = 48 h, 1 µM, compound concentration 1 uM, replicate 1
[12] = 48 h, 1 µM, compound concentration 1 uM, replicate 2
[13] = 48 h, 10 µM, compound concentration 10 uM, replicate 1
[14] = 48 h, 10 µM, compound concentration 10 uM, replicate 2
[15] = 1 µM, compound concentration 1 uM, replicate 1
[16] = 1 µM, compound concentration 1 uM, replicate 2

Cc1ccc(-c2ccc(F)cc2COc2ccc(CCC(=O)O)cc2)cc1
Population Apoptotic (%) [1, 3]: 75% | Population Fragmented Nuclei (%) [1, 3]: 22% | Population Healthy Nuclei (%) [1, 3]: 71% | Population Mitotic Cells (%) [1, 3]: 25% | Population Normal (%) [1, 3]: 97% | Population Pyknosed Nuclei (%) [1, 3]: 5% | Total Cell Count [1, 3]: 277 | Population Apoptotic (%) [1, 4]: 100% | Population Fragmented Nuclei (%) [1, 4]: 17% | Population Healthy Nuclei (%) [1, 4]: 74% | Population Mitotic Cells (%) [1, 4]: 0% | Population Pyknosed Nuclei (%) [1, 4]: 8% | Total Cell Count [1, 4]: 135 | Population Apoptotic (%) [1, 5]: 75% | Population Fragmented Nuclei (%) [1, 5]: 31% | Population Healthy Nuclei (%) [1, 5]: 61% | Population Mitotic Cells (%) [1, 5]: 25% | Population Normal (%) [1, 5]: 98% | Population Pyknosed Nuclei (%) [1, 5]: 6% | Total Cell Count [1, 5]: 238 | Population Apoptotic (%) [1, 6]: 83% | Population Fragmented Nuclei (%) [1, 6]: 14% | Population Healthy Nuclei (%) [1, 6]: 75% | Population Mitotic Cells (%) [1, 6]: 16% | Population Normal (%) [1, 6]: 97% | Population Pyknosed Nuclei (%) [1, 6]: 10% | Total Cell Count [1, 6]: 123 | Population Apoptotic (%) [1, 7]: 90% | Population Fragmented Nuclei (%) [1, 7]: 21% | Population Healthy Nuclei (%) [1, 7]: 69% | Population Mitotic Cells (%) [1, 7]: 10% | Population Normal (%) [1, 7]: 97% | Population Pyknosed Nuclei (%) [1, 7]: 9% | Total Cell Count [1, 7]: 340 | Population Apoptotic (%) [1, 8]: 100% | Population Fragmented Nuclei (%) [1, 8]: 20% | Population Healthy Nuclei (%) [1, 8]: 70% | Population Mitotic Cells (%) [1, 8]: 0% | Population Normal (%) [1, 8]: 98% | Population Pyknosed Nuclei (%) [1, 8]: 8% | Total Cell Count [1, 8]: 175 | Population Apoptotic (%) [1, 9]: 94% | Population Fragmented Nuclei (%) [1, 9]: 26% | Population Healthy Nuclei (%) [1, 9]: 67% | Population Mitotic Cells (%) [1, 9]: 5% | Population Normal (%) [1, 9]: 98% | Population Pyknosed Nuclei (%) [1, 9]: 5% | Total Cell Count [1, 9]: 295 | Population Apoptotic (%) [1, 10]: 93% | Population Fragmented Nuclei (%) [1, 10]: 22% | Population Mitotic Cells (%) [1, 10]: 6% | Population Normal (%) [1, 10]: 97% | Population Pyknosed Nuclei (%) [1, 10]: 9% | Total Cell Count [1, 10]: 160 | Population Apoptotic (%) [1, 11]: 89% | Population Fragmented Nuclei (%) [1, 11]: 17% | Population Healthy Nuclei (%) [1, 11]: 74% | Population Mitotic Cells (%) [1, 11]: 10% | Population Normal (%) [1, 11]: 97% | Population Pyknosed Nuclei (%) [1, 11]: 8% | Total Cell Count [1, 11]: 487 | Population Apoptotic (%) [1, 12]: 95% | Population Fragmented Nuclei (%) [1, 12]: 15% | Population Healthy Nuclei (%) [1, 12]: 75% | Population Mitotic Cells (%) [1, 12]: 5% | Total Cell Count [1, 12]: 242 | Population Apoptotic (%) [1, 13]: 87% | Population Fragmented Nuclei (%) [1, 13]: 21% | Population Healthy Nuclei (%) [1, 13]: 70% | Population Mitotic Cells (%) [1, 13]: 12% | Population Normal (%) [1, 13]: 97% | Population Pyknosed Nuclei (%) [1, 13]: 7% | Total Cell Count [1, 13]: 421 | Population Apoptotic (%) [1, 14]: 88% | Population Fragmented Nuclei (%) [1, 14]: 16% | Population Healthy Nuclei (%) [1, 14]: 72% | Population Mitotic Cells (%) [1, 14]: 11% | Population Normal (%) [1, 14]: 98% | Total Cell Count [1, 14]: 236 | Population Apoptotic (%) [2, 15]: 42% | Population Fragmented Nuclei (%) [2, 15]: 6% | Population Healthy Nuclei (%) [2, 15]: 82% | Population Hoechst High Intensity Objects (%) [2, 15]: 9% | Population Mitochondria Different-Phenotype (%) [2, 15]: 36% | Population Mitotic Cells (%) [2, 15]: 57% | Population Normal (%) [2, 15]: 90% | Population Tubulin-Different-Phenotype (%) [2, 15]: 18% | Total Cell Count [2, 15]: 465 | Population Apoptotic (%) [2, 16]: 33% | Population Healthy Nuclei (%) [2, 16]: 77% | Population Mitochondria Different-Phenotype (%) [2, 16]: 50% | Population Mitotic Cells (%) [2, 16]: 66% | Population Pyknosed Nuclei (%) [2, 16]: 15% | Total Cell Count [2, 16]: 324 | Population Apoptotic (%) ([2]; 10 µM, compound concentration 10 uM, replicate 1): 32%

From ChEMBL document CHEMBL5058577, “EUbOPEN Chemogenomics Library 2 (Multiplex)” (2022)
